Measurements reported in PMC8600527 (ACS Omega, 2021).

What was measured:
[1] = tested on: carrageenan-induced paw edema; test: Carrageenan-induced paw edema in mice; type: in vivo, Balb/c mice; conditions: 1 mg/kg; paw volume 0 h vs 10 h
How it was run: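 Female Balb/c mice were fasted overnight and dosed orally with test compound at 1, 2 or 5 mg/kg (n = 5 per group). 1% carrageenan in PBS was injected subplantar into the left hind paw. Paw volume was read by plethysmometer at 1, 3, 6, 8 and 10 h. % inhibition was calculated from edema volume in control vs treated groups.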

macrophage phagocytosis = test: Macrophage phagocytosis by the carbon clearance method; type: in vivo, Balb/C mice (Mus musculus); conditions: mice, 1 mg/kg
How it was run: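 Mice received saline, test compound (1, 2, 5 mg/kg) or dexamethasone (1 mg/kg) as reference. On day 6, carbon ink suspension was injected via the tail vein. Retro-orbital blood was taken at 0 and 30 min, lysed in 0.1% sodium carbonate, and read at 675 nm. Phagocytic index was derived from OD change between the two times (n = 5).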

Q: What does the source list for `C[C@@H]1C[C@H]2[C@@H]3CCC4=CC(=O)C=C[C@]4(C)[C@@]3(F)[C@@H](O)C[C@]2(C)[C@@]1(O)C(=O)CO` [dexamethasone]?
A: percentage inhibition of paw edema [1]: 88.5%; phagocytic index (macrophage phagocytosis): 0.038 ± 0.002
